From PubChem BioAssay
A selection: hits, their analogues and other compounds. The true share with any hit is near 2.6%.
rCAG RNA binder: binders of r(CAG) RNA repeats, primary screen, biochemical, fluorescence; r(CAG) RNA repeat, TO-PRO-1 dye displacement fluorescence; AID 651821, 2012; inhibition, % at 3 µM; 370,000 tested, 1.3% active;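 active means inhibition above the plate cutoff, the mean of all test compounds on that plate plus 3 SD, cut at about 35% in these data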;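 further: 0% = DMSO alone and 100% = 100 µM mitoxantrone as full dye displacement; higher means more dye released from RNA so lower well fluorescence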
LMPTP block: LMPTP phosphatase inhibitors, primary screen, biochemical, fluorescence intensity, uHTS | recombinant LMPTP-A, OMFP fluorogenic substrate | AID 651560, 2012 | inhibition, % at 20 µM | 360,000 tested, 0.22% active | Low molecular weight phosphotyrosine protein phosphatase (Homo sapiens), P24666;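 active means compounds that cut the enzyme signal by at least half of the control window in the single-dose screen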;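 further: plate controls were DMSO wells with enzyme plus substrate for no effect and substrate without enzyme for full effect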
Target sequence (P24666 whole entry, looked up): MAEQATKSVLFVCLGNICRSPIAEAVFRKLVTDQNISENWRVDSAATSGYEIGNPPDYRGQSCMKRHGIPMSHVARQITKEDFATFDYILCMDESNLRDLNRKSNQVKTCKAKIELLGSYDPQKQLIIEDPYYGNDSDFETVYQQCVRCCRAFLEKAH
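Test system – LMPTP-A phosphatase enzyme · Quantity – 0.625 nM LMPTP-A final · Reagent – OMFP substrate, 400 µM final · Dosing – one test concentration per compound, 20 µM, with 3% DMSO overall · Timing – 50 min enzyme reaction at room temperature, protected from light · Detection – fluorescence intensity · Controls – substrate-only low control, DMSO enzyme-plus-substrate high control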
NadD block: inhibitors of S. aureus NadD, primary screen, biochemical, colorimetric, uHTS; purified NadD enzyme, colorimetric absorbance read-out; inhibition, % at 20 µM; 360,000 tested, 0.78% active; AID 602399, 2012; in the data active means inhibition above about 26%
STEP block: STEP phosphatase inhibitors, primary screen, biochemical, fluorescence intensity, uHTS | Tyrosine-protein phosphatase non-receptor type 5 (Homo sapiens), P54829 | recombinant STEP, OMFP fluorogenic substrate | inhibition, % at 20 µM | 360,000 tested, 0.25% active;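 active means inhibition at 20 µM, scaled per plate between control wells, above about 37%, limit read from the data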;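 further: 0% = DMSO with enzyme and substrate and 100% = substrate only without enzyme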
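Assay system: isolated STEP enzyme. Buffer or medium: pH 6.0 Bis-Tris with DTT and Tween 20. Also added: fluorogenic phosphatase substrate OMFP at 25 µM final. Dosing: 20 µM, 1% DMSO. Timing: 20 min reaction, room temperature, in the dark. Measured by: fluorescence intensity, excitation 480 nm, emission 540 nm. Evaluation: normalized % inhibition.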
Scp-1 inhibitor: Scp-1 phosphatase inhibitors, primary screen, biochemical, colorimetric, uHTS; inhibition, % at 20 µM; Carboxy-terminal domain RNA polymerase II polypeptide A small phosphatase 1 (Homo …; 340,000 tested, 0.88% active; Recombinant Scp1, phosphopeptide, malachite green phosphate absorbance; AID 493091, 2011;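 active means inhibition above about 50% at 20 µM, limit read from the data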;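 further: plate controls were DMSO wells with enzyme for no effect and wells lacking enzyme for full effect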
Target sequence (Q9GZU7 76-261 limits assumed): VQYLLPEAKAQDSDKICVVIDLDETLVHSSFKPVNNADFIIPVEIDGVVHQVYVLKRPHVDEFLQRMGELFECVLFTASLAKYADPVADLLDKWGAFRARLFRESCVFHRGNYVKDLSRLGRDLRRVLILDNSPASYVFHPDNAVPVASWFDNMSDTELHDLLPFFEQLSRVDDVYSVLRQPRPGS
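assay system = SCP-1 phosphatase catalytic domain, residues 76-261 | buffer or medium = 50 mM Tris acetate pH 5.5, 0.005% Tween-20, 10 mM MgCl2 | incubation = enzyme reaction 45 min at room temperature, colour 5 min, stabilisation 30 min | signal = Phosphate-binding colour reagent, absorbance read at 630 nm | measure = % inhibition at 20 µM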
Scp1 confirm: Scp-1 phosphatase inhibitors, retest, confirmation, biochemical, colorimetric, single concentration | shares compounds with Scp-1 inhibitor | recombinant SCP-1 catalytic domain, phosphate release, malachite green absorbance | inhibition, % at 20 µM | 2,500 tested, 61% active | AID 540281, 2011;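 further: plate controls were DMSO with enzyme for no effect and buffer wells lacking enzyme for full effect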
MG interference: colorimetric readout interference by compounds, confirmation, artefact control for Scp-1 inhibitor project, biochemical, single concentration. 2,500 tested, under 10 active. AID 540313, 2011. shares compounds with Scp-1 inhibitor. Colorimetric interference counterscreen, malachite green absorbance 630 nm. apparent inhibition (interference), % at 20 µM;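 further: compounds added after enzyme reaction finished so only phosphate colour detection is probed; plate controls were DMSO wells with completed Scp-1 reaction for no effect and substrate wells lacking enzyme for full effect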
Scp1 DSF: Scp-1 binding by thermal shift, confirmation, orthogonal assay for Scp-1 inhibitor project, biophysical, differential scanning fluorimetry; 1,500 tested, 25% active; AID 540329, 2011; shares compounds with Scp-1 inhibitor; thermal shift relative to vanadate control, % at 40 µM; Recombinant SCP1, Sypro Orange thermal shift Tm;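 active means substances whose mean melting-temperature shift, as a percentage of the reference inhibitor's shift, reaches about 5.3%, limit read from the data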;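 further: 0% = Tm of DMSO wells and 100% = Tm with sodium orthovanadate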
The depositor's hits bear a star; · = not tested or not shown.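 How the source made its calls, unless noted: active means inhibition of at least 30% at 20 µM; inactive means the rest.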

SMILES	rCAG RNA binder	LMPTP block	NadD block	STEP block	Scp-1 inhibitor	Scp1 confirm	MG interference	others
O=C(N/N=C/c1ccco1)c1ccc(NC(=O)c2ccc(Cl)cc2)cc1	1	63*	15	10	77*	40*	-6	Scp1 DSF=0
Cc1nnc(NS(=O)(=O)c2ccc(N=Nc3ccc(N)nc3N)cc2)s1	17	18	3	5	67*	34*	-6	Scp1 DSF=9.1*
COc1cc(C(=O)NC2CCCCN(Cc3cccc(C(F)(F)F)c3)C2=O)cc(OC)c1OC (stereo not drawn)	2	·	·	·	·	·	·
CC1CCN(c2ccc(C(=O)O)cc2NS(=O)(=O)c2ccc(Cl)s2)CC1	29	·	·	·	·	·	·
CSc1ccc(NC(=O)Nc2ccc(C(=O)NCC(=O)O)cc2)cc1	10	39	-3	11	52*	36*	-21	Scp1 DSF=6.0*
CCOC(=O)N1CCN(C(=O)C[C@H]2C(=O)N(Cc3ccc(OC)cc3)C3=CCCC[C@@]32C(=O)OCC)CC1	-2	·	·	·	·	·	·
O=C(CCNC(=O)c1ccc([N+](=O)[O-])cc1)NNC(=O)c1ccncc1	4	-2	-3	-1	50*	6	-4
O=C1C[C@@H](c2ccccc2)N=C2N(Cc3ccc4c(c3)OCO4)C/C(=C/c3ccccc3)N12	7	·	·	·	·	·	·
Cc1ccc(C)c(NC(=O)CN(C)C(=O)c2cccc(-n3cccc3)c2)c1	10	8	-1	4	79*	58*	-21	Scp1 DSF=-8
CCN(CC)C(=O)CC[C@@H]1CC[C@]2(CCCN(Cc3ccc(Br)cc3)C2)O1	-3	·	·	·	·	·	·
Cc1cc(C)cc(N=C2NC(=O)/C(=C/c3cccs3)S2)c1	21	2	6	-1	20	·	·
O=C1CC(c2ccccc2)Oc2ccc(Cl)cc21 (stereo not drawn)	1	-2	-12	0	-13	·	·
COc1cccc(/C=C2\SC(=O)NC2=O)c1OCc1ccc(C(=O)O)cc1	28	-1	-1	5	5	·	·
Cc1ccc(/C=N/NC(=O)CCCOc2ccc(Cl)cc2Cl)cc1[N+](=O)[O-]	4	9	1	5	58*	38*	-11	Scp1 DSF=5
CC(=O)Nc1ccc(/C=C/c2ccc3cccc([N+](=O)[O-])c3n2)cc1	20	1	-6	4	-2	·	·
COc1cc2c3cc1Oc1cc(ccc1O)C[C@@H]1c4c(cc(OC)c(O)c4Oc4ccc(cc4)C[C@@H]3N(C)CC2)CC[N+]1(C)C	14	·	·	·	·	·	·
COc1ccc(NC(=O)c2cc3c(COC(C)=O)cnc(C)c3oc2=Nc2cccc(C(=O)O)c2)c(OC)c1	·	19	3	98*	89*	64*	-14	Scp1 DSF=5
COc1ccc(/C=C2\SC(=O)N(CC(=O)Nc3cccc(C)c3)C2=O)cc1O	21	0	1	1	3	·	·
COc1ccc(CCCc2nnc(SCC(=O)Nc3ccc(C)c(C)c3)o2)cc1	-3	0	3	-3	90*	-3	-15
O=C1NC(=Nc2ccccc2)S/C1=C\c1cccs1	18	31	-5	21	97*	20	-14
Cc1ccccc1Cn1cc(COC(=O)NCCc2ccccc2)nn1	0	·	·	·	·	·	·
